Screens as filed in PubChem.
In the library only some 3.1% were active in any assay of this set; here they are far more common.
Beta apoptosis = beta cell apoptosis inhibition; 0.8% of 300,000 active; protection from apoptosis, % (concentration not given with the values); INS-1E cytokine-induced death, ATP luminescence, 48 h; percent of positive-control rescue, neutral wells zero;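 active = Every replicate reaches about 75%, or at least half do and their mean reaches it too, limit read from the data; inconclusive = At least half of replicates reach the limit but their mean does not; inactive = Under half of replicates reach the limit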;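 also: 0% = cytokine-treated negative control wells and 100% = positive control rescue; higher means more ATP so stronger rescue from cytokine killing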
HIF act = HIF pathway transcriptional activation | 0.32% of 300,000 active | activation, % at 7.5 µM (by protocol) | U2OS HRE-luciferase reporter, luminescence; normalized: DMSO 0%, desferrioxamine 100%;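 active = mean activation of at least 10% of the iron chelator positive control signal, with at least half of replicates also reaching 10%; inconclusive = mean and replicate majority disagree about reaching 10%; inactive = mean and most replicates under 10%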
PolyA inhibitor = inhibitors of polyadenylation in S. cerevisiae. AID 1875. activity score, % at 12 µM. 0.02% of 300,000 active. S. cerevisiae SKY197-pL101 polyadenylation reporter, beta-gal luminescence; efflux-impaired pdr1/pdr3 knockout yeast; score 100 = 6 SD above DMSO;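 active = lowest replicate activity score at least 50, where 100 means six control SD above control mean; inconclusive = lowest score under 50 but half or more replicates reach 50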;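 also: yeast exposed to compound for 9 h at 30 °C; higher score means more reporter readthrough which indicates perturbed polyadenylation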
Calb FLC = C. albicans growth modulation with fluconazole; C. albicans CaCi-2 (fluconazole-resistant clinical isolate) + fluconazole, Alamar Blue growth, 48 h; 0.57% of 300,000 active; growth inhibition, % (no concentration beside the values);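 active = growth inhibition above about 58% in most replicates, limit read from the data, passing the limit was not always enough; inconclusive = exactly half the replicates above a set limit; inactive = most replicates below a set limit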;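 also: all wells also contain fluconazole at 8 µg/ml as a sub-toxic cotreatment; 0% = median of DMSO wells and 100% = median of geldanamycin control wells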
T cruzi repl = T. cruzi replication inhibition; T. cruzi beta-gal in NIH3T3, luminescence, 90 h; inhibition, % (no concentration beside the values); 1.4% of 300,000 active; AID 1885;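 active = mean inhibition across valid replicates above about 55%, limit read from the data; inconclusive = mean below that limit but half or more replicates reach it; inactive = mean below it, under half of replicates reach it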;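 also: signal also drops with host cell toxicity which is not excluded here; 0% = plate median of DMSO wells and 100% = zero luminescence signal; higher percent means less beta-gal luminescence so fewer parasites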
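Material: NIH/3T3 host cells with β-galactosidase reporter T. cruzi; Input: 5,000 host fibroblasts per well; Medium: DMEM, 2% fetal bovine serum; Compound: 50 nL DMSO compound solution per well; Schedule: 3 h host attachment, then at least 90 h co-culture; Detection: luminescent β-galactosidase signal after 60 min lysis.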
CSC inhib = blocks cancer stem cells; cancer stem cell-like cells viability, luminescence; inhibition, % at 7.5 µM; 1.1% of 300,000 active; AID 2717; in the data active = inhibition above about 75%; inconclusive = no clear call, values can overlap the other calls; tested in HMLE shEcad cells
An asterisk follows results filed as active.

Results for O=C1CC(NC(=O)C(F)(F)F)=NN1c1ccccc1 ?
Beta apoptosis: -10; HIF act: 0; PolyA inhibitor: -1; Calb FLC: -11; T cruzi repl: -17; CSC inhib: 3

Results for CC(C)(Oc1ccc(Cl)cc1)C(=O)NC1=NN(c2ccccc2)C(=O)C1 ?
Beta apoptosis: -2; HIF act: 0; PolyA inhibitor: -5; Calb FLC: 27; T cruzi repl: -8; CSC inhib: 112*

What do the screens show for `CN1CCC(OC(=O)c2ccc(Cl)cc2Cl)CC1`?
Beta apoptosis: -18; HIF act: 0; PolyA inhibitor: 1; Calb FLC: -18; T cruzi repl: 58*; CSC inhib: 53

Results for CC(C(=O)Nc1ccccc1-c1ccccc1)N1CCN(C(=O)c2ccccc2)CC1 (stereo not drawn) ?
Beta apoptosis: 0; HIF act: 34*; PolyA inhibitor: 11; Calb FLC: 1; T cruzi repl: 15; CSC inhib: -9

Results for CN1CCC(OC(=O)c2cc3cc(Cl)cc(Cl)c3oc2=O)CC1 ?
Beta apoptosis: -50; HIF act: 1; PolyA inhibitor: 0; Calb FLC: 1; T cruzi repl: -7; CSC inhib: 45

What do the screens show for `O=C(Cn1cnc2ccccc2c1=O)c1cccs1`?
Beta apoptosis: -1; HIF act: 0; PolyA inhibitor: 9; Calb FLC: 2; T cruzi repl: 0; CSC inhib: -9

What do the screens show for `CN1CCC(OC(=O)c2ccccc2Cl)CC1`?
Beta apoptosis: 2; HIF act: 0; PolyA inhibitor: 4; Calb FLC: -13; T cruzi repl: 58*; CSC inhib: 21

Results for O=C(NCCCN1CCCC1=O)C1CCN(S(=O)(=O)c2ccccc2)CC1 ?
Beta apoptosis: 2

Results for Cc1ccc(CNS(=O)(=O)c2c(C(=O)N3CCCCC3)c(C)n(C)c2C)cc1 ?
HIF act: -1; PolyA inhibitor: 3; Calb FLC: -9; T cruzi repl: -3; CSC inhib: -3

Results for CC(C)NC(=O)COc1ccc(S(=O)(=O)N(C)Cc2ccccc2)cc1 ?
Beta apoptosis: 1; HIF act: -2; PolyA inhibitor: 6; Calb FLC: -5; T cruzi repl: 1; CSC inhib: 12

Results for O=C(Cn1cnc2cc([N+](=O)[O-])ccc2c1=O)NCCc1ccc(Cl)cc1 ?
Beta apoptosis: -4; HIF act: -1; PolyA inhibitor: 3; Calb FLC: 15; T cruzi repl: 64*; CSC inhib: -7

What do the screens show for `O=C(Cn1cnc2cc([N+](=O)[O-])ccc2c1=O)Nc1ccc2c(c1)CCC2`?
Beta apoptosis: -3; HIF act: 0; PolyA inhibitor: 2; Calb FLC: 3; T cruzi repl: 64*

How did CCN(CC(O)Cn1c2ccccc2c2ccccc21)S(=O)(=O)c1ccc(C)cc1 (stereo not drawn) do in these assays?
Beta apoptosis: -1; HIF act: 0; PolyA inhibitor: -3; Calb FLC: 0; T cruzi repl: 54; CSC inhib: 32

What do the screens show for `CC1(C)Cc2ccccc2C(N/N=C/c2ccc([N+](=O)[O-])cc2)=N1`?
Beta apoptosis: -4; HIF act: -1; PolyA inhibitor: -29; Calb FLC: 75*; T cruzi repl: -3

What do the screens show for `CCOC(=O)c1sc(N(Cc2ccccc2)C(=O)COC(=O)c2ccc(O)cc2)nc1C`?
Beta apoptosis: 5; HIF act: 10.0*; PolyA inhibitor: 11; Calb FLC: 3; T cruzi repl: 30; CSC inhib: -3

What do the screens show for `Cc1ccc(S(=O)(=O)N(CCCO)CC(O)CON=C2c3ccccc3-c3ccccc32)cc1` (stereo not drawn)?
Beta apoptosis: -1; PolyA inhibitor: 2; Calb FLC: 1; T cruzi repl: 65*; CSC inhib: 35

Results for COc1ccc(CC(=O)N/N=C(/C)c2ccco2)cc1 ?
Beta apoptosis: -4; HIF act: 0; PolyA inhibitor: -11; Calb FLC: -25; T cruzi repl: -12; CSC inhib: 4

What do the screens show for `Brc1ccc(-c2cn3nc4c(nc3n2)CCCC4)cc1`?
Beta apoptosis: -3; HIF act: -2; PolyA inhibitor: -4; Calb FLC: -2; T cruzi repl: 7; CSC inhib: -2

Results for CCN=c1scc(-c2ccc3c(c2)NC(=O)CO3)n1N=C1CCCC1 ?
Beta apoptosis: 3; HIF act: 0; PolyA inhibitor: 6; Calb FLC: 93*; T cruzi repl: -11; CSC inhib: 0

What do the screens show for `O=C(N/N=C/c1cccnc1)c1cc(-c2ccccc2OCc2ccccc2)n[nH]1`?
Beta apoptosis: 1; HIF act: 0; PolyA inhibitor: -4; Calb FLC: -10; T cruzi repl: 5; CSC inhib: 45

Results for O=C(CN(C(=O)c1csnn1)c1ccc2c(c1)OCCO2)NCc1ccccc1 ?
Beta apoptosis: 1; HIF act: 0; PolyA inhibitor: 12; Calb FLC: -3; T cruzi repl: -4; CSC inhib: 21

How did O=C(/C=C/c1ccnc2ccccc12)c1cccs1 do in these assays?
Beta apoptosis: -5; HIF act: 3; PolyA inhibitor: -32; Calb FLC: 66; T cruzi repl: 6; CSC inhib: 86*

What do the screens show for `Nc1nn2cc(-c3ccc(Br)cc3)nc2c2ccccc12`?
Beta apoptosis: 8; HIF act: 4; PolyA inhibitor: 2; Calb FLC: 99*; T cruzi repl: 18

Results for CN1CCC(OC(=O)c2ccco2)CC1 ?
Beta apoptosis: -10; HIF act: -3; PolyA inhibitor: -2; Calb FLC: -18; T cruzi repl: 22; CSC inhib: -4

What do the screens show for `CN1CCC(OC(=O)c2cccc(Br)c2)CC1`?
Beta apoptosis: -2; HIF act: 0; PolyA inhibitor: -7; Calb FLC: -7; T cruzi repl: inconclusive; CSC inhib: 8

What do the screens show for `Clc1ccc(CO/N=C/c2c(-c3ccccc3)nc3n2CCS3)c(Cl)c1`?
Beta apoptosis: 0; HIF act: 0; PolyA inhibitor: -5; Calb FLC: -4; T cruzi repl: inconclusive; CSC inhib: 78*

How did Cc1ccccc1C(=O)OC1CCN(C)CC1 do in these assays?
Beta apoptosis: -2; HIF act: -1; PolyA inhibitor: 13; Calb FLC: -6; T cruzi repl: 59*; CSC inhib: 12

Results for C/C(=N/N1CCN(Cc2cccc3ccccc23)CC1)c1ccco1 ?
Beta apoptosis: 2; HIF act: 0; PolyA inhibitor: 25; Calb FLC: 6; T cruzi repl: -3; CSC inhib: 4

What do the screens show for `Cc1c(C(=O)N2CCCCC2)c(S(=O)(=O)NCCc2ccc(Cl)cc2)c(C)n1C`?
HIF act: 14*; PolyA inhibitor: -1; Calb FLC: -4; T cruzi repl: 23; CSC inhib: -14
